From ChEMBL document CHEMBL1133154, “Inhibition of inducible nitric oxide synthase by acetamidine derivatives of hetero-substituted lysine and homolysine” (Bioorg Med Chem Lett, 2000) come the findings set out here.

By IC50 is commonly meant the concentration needed to halve the response being measured. Low values mean higher potency, high ones lower potency.

Bounds are passed on as bounds.

For assay [1], the target named is Nitric oxide synthase (inducible and endothelial) (Homo sapiens) (UniProt P35228+P29474). The experiment in a line: Ratio of Endothelial Nitric Oxide Synthase to Inducible nitric oxide synthase. The assay is classed as protein assay.
Assay [2] has as its target Nitric oxide synthase, inducible (Homo sapiens, UniProt P35228). Kind of assay: Inhibition of human inducible nitric oxide synthase.
For assay [3], the target named is T1, Nitric oxide synthase 1 (Homo sapiens, UniProt P29475). Kind of assay: Inhibition of human neuronal Nitric Oxide Synthase.
Assay [4] addresses Nitric oxide sythases; iNOS & nNOS (Homo sapiens) (UniProt P29475+P35228). Kind of assay: Ratio of binding to Neuronal nitric oxide synthase and Inducible nitric oxide synthase. The format is protein assay.
Assay [5] addresses T2, Nitric oxide synthase 3 (Homo sapiens, UniProt P29474).
T2 sequence (P29474 whole entry): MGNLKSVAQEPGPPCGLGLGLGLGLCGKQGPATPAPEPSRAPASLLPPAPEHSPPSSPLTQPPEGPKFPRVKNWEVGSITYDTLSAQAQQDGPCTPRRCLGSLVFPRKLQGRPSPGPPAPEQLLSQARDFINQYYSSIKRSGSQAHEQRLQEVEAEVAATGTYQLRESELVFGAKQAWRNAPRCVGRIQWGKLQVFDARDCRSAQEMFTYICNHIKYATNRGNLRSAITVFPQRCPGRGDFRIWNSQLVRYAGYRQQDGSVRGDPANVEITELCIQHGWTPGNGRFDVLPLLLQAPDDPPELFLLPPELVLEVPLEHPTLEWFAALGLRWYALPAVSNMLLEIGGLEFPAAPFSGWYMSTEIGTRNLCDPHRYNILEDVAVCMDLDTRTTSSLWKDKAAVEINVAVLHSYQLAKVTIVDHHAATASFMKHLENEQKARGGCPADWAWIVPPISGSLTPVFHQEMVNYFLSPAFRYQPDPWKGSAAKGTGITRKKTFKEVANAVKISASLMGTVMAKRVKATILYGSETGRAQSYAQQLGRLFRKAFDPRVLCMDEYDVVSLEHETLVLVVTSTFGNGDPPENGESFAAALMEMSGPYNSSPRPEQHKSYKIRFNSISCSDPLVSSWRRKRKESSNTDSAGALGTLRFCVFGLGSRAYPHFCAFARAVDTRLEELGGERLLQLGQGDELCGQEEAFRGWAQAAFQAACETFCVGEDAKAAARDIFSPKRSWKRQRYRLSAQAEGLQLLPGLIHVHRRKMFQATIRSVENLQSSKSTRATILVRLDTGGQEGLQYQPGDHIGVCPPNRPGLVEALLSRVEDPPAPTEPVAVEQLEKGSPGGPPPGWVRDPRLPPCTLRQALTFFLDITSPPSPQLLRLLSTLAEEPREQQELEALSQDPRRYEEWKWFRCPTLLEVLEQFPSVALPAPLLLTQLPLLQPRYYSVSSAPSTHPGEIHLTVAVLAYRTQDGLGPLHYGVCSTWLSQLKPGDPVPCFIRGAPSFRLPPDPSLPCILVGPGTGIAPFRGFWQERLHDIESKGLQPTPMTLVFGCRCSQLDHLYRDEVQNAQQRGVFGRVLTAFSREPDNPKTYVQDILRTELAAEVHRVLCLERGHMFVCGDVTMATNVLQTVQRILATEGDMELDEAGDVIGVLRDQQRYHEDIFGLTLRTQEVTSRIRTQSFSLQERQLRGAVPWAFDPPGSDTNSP
Kind of assay: Inhibition of human endothelial Nitric Oxide Synthase.

Assay [6] concerns the target T2, Nitric oxide synthase 3. The experiment in a line: Concentration required for inhibition of endothelial Nitric Oxide Synthase in human. Put shortly:
(§1)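 Recombinant human NOS enzymes (endothelial or neuronal isoform) were tested in an oxyhaemoglobin assay. Readings were taken 15–30 min after inhibitor addition so that time-dependent inhibition could develop, and IC50 values were derived from those readings.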

The target of assay [7] is T1, Nitric oxide synthase 1. The experiment in a line: Concentration required for inhibition of neuronal Nitric Oxide Synthase in human. Put shortly:
as §1

Chain of Nitric oxide sythases; iNOS & nNOS (Homo sapiens) (P29475 whole entry, looked up): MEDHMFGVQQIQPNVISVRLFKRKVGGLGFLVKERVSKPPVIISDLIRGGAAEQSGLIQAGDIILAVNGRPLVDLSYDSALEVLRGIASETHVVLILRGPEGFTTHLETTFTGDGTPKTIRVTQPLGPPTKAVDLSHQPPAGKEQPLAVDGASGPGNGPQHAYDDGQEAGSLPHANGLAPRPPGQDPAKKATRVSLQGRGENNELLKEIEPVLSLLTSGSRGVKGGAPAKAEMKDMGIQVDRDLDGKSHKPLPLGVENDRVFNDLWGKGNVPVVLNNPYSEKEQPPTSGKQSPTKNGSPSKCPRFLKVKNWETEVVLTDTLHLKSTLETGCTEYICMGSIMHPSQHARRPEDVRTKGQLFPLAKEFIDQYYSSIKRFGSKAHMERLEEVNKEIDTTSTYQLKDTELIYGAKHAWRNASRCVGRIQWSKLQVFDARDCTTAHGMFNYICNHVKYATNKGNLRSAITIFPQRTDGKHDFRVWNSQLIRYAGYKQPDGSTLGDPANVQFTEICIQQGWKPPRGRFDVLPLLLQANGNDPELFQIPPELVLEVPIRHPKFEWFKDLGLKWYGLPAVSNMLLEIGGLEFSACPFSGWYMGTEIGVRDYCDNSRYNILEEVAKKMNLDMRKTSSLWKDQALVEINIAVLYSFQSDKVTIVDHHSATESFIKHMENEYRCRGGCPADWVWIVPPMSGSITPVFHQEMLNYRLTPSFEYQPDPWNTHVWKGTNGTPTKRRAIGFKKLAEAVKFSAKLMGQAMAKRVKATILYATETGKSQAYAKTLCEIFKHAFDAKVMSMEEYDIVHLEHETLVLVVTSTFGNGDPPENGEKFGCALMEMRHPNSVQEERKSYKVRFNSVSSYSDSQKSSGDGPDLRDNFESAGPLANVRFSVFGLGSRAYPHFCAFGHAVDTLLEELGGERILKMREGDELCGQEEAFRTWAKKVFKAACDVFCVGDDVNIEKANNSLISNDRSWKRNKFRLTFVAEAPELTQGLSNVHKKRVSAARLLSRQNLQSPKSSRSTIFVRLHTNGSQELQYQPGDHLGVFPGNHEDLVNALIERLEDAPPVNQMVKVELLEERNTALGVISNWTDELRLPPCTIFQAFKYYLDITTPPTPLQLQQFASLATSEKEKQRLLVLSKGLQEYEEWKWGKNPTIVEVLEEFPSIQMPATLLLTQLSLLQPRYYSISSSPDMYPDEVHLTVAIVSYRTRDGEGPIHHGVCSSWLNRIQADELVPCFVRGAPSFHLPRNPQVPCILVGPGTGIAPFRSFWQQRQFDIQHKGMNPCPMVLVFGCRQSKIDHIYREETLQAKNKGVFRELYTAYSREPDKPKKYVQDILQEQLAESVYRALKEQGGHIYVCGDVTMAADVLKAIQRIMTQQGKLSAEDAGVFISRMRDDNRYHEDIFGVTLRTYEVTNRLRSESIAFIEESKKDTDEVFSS
Chain of Nitric oxide sythases; iNOS & nNOS (Homo sapiens) (P35228 whole entry, looked up): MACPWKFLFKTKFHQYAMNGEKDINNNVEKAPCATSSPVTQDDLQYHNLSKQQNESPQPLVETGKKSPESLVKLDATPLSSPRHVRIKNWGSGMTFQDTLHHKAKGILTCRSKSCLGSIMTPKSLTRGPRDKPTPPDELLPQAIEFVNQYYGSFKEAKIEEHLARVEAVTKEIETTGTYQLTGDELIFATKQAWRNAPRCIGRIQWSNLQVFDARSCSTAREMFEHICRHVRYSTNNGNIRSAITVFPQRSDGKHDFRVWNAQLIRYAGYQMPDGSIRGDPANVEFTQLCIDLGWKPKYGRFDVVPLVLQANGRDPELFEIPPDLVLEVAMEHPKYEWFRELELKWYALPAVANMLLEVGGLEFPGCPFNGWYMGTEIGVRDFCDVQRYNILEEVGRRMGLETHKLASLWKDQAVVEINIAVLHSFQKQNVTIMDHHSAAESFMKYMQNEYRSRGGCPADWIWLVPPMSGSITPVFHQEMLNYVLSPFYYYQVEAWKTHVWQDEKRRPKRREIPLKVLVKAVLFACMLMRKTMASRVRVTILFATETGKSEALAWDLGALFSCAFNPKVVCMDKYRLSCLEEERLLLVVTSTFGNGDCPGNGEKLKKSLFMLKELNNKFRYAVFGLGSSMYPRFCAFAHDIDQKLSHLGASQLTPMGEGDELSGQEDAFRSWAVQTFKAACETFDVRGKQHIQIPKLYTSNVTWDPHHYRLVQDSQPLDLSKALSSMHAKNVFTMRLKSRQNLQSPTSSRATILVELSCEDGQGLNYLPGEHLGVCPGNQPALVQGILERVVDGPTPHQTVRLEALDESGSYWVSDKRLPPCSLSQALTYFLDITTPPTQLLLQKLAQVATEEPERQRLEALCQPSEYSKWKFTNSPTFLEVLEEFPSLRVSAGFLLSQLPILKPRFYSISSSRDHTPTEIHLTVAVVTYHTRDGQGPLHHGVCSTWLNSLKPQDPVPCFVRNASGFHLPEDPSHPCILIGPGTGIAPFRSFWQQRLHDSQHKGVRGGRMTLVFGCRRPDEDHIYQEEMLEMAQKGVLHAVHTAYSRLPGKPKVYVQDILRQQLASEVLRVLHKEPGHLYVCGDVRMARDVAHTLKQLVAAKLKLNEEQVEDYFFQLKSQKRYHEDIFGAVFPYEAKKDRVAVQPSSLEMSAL
T1 sequence (P29475 whole entry): as the sequence (P29475 whole entry, looked up) above
Chain of Nitric oxide synthase, inducible (P35228 whole entry): as the sequence (P35228 whole entry, looked up) above

As for `CC(=N)NCCSCC[C@H](N)C(=O)O` [GW-274150], the Ratio in assay [1] is 333; in assay [4], 104. The half-maximal inhibitory concentration (IC50) was 1.4 µM in assay [2], 145 µM against Nitric oxide synthase 1 [3] and 466 µM on Nitric oxide synthase 3 [5].
For `CC(=N)NCCOCCC(N)C(=O)O` (stereo not given) the same measures were 51, 5, 1.4 µM, 6 µM and 72 µM.
`CC(=N)NCCOC[C@H](N)C(=O)O`: the Ratio in assay [1] was 11; in assay [4], 10. The half-inhibitory concentration (IC50) was 1.2 µM in assay [2], 11.6 µM on Nitric oxide synthase 1 [3] and 13 µM against Nitric oxide synthase 3 [5].
For `CC(=N)NCCSC[C@@H](N)C(=O)O`, the results for the 50% inhibitory concentration (IC50) (against Nitric oxide synthase 3 [6]; in assay [2]; against Nitric oxide synthase 1 [3]) were 40 µM, 0.7 µM and 13.2 µM, respectively. Besides, the Ratio turned out to be 57 in assay [1] and 19 in assay [4].
As to `CC(=N)NCCSCC[C@@H](N)C(=O)O`, the Ratio in assay [1] and in assay [4] was more than 17 each time. Further, the IC50 is 5.9 µM in assay [2], more than 100 µM against Nitric oxide synthase 1 [3] and more than 100 µM against Nitric oxide synthase 3 [5].
On to `CC(=N)NCC[S+]([O-])C[C@@H](N)C(=O)O` (stereo not given in full), for which the Ratio in assay [1] was found to be 19; in assay [4], 9. In addition, the results for the 50% inhibitory concentration (IC50) (in assay [2]; against Nitric oxide synthase 1 [3]; against Nitric oxide synthase 3 [5]) were 8 µM, 68 µM and 155 µM, respectively.
`CC(=N)NCCCS(=O)(=O)C[C@H](N)C(=O)O`: the IC50 (in assay [2]; on Nitric oxide synthase 1 [3]; on Nitric oxide synthase 3 [5]) was more than 100 µM throughout.
For `CC(=N)NCCCSC[C@H](N)C(=O)O`, the results for the IC50 (in assay [2]; on Nitric oxide synthase 1 [3]; at Nitric oxide synthase 3 [5]) were 62 µM, more than 100 µM and more than 100 µM, respectively.
Consider `CC(=N)NCCS(=O)(=O)CCC(N)C(=O)O` (stereo not given), for which the half-maximal inhibitory concentration (IC50) (in assay [2]; against Nitric oxide synthase 1 [7]; against Nitric oxide synthase 3 [5]) was more than 100 µM each time.
For the compound `CC(=N)NCCCCCC(N)C(=O)O` (stereo not given), the Ratio in assay [1] and in assay [4] was more than 5 throughout. The IC50 was 20 µM in assay [2], more than 100 µM against Nitric oxide synthase 1 [3] and more than 100 µM against Nitric oxide synthase 3 [5].
Take `CC(=N)NCCSC[C@H](N)C(=O)O`: the Ratio in assay [1] was more than 18; in assay [4] it was 10. Further, the half-maximal inhibitory concentration (IC50) in assay [2] is 5.4 µM; at Nitric oxide synthase 1 [3], 53 µM; at Nitric oxide synthase 3 [5] it was more than 100 µM.
With `CC(=N)NCC[S+]([O-])CCC(N)C(=O)O` (stereo not given), the half-inhibitory concentration (IC50) (in assay [2]; at Nitric oxide synthase 1 [3]; at Nitric oxide synthase 3 [5]) was more than 100 µM each time.
Consider `CC(=N)NCCCC[C@@H](N)C(=O)O`, for which the Ratio in assay [1] came out at 49; in assay [4], 23. The figures for the half-maximal inhibitory concentration (IC50) (in assay [2]; against Nitric oxide synthase 1 [3]; at Nitric oxide synthase 3 [5]) were 1.6 µM, 37 µM and 78 µM, respectively.
On to `CC(=N)NCCCOC[C@H](N)C(=O)O`, for which the IC50 (in assay [2]; against Nitric oxide synthase 1 [3]; against Nitric oxide synthase 3 [5]) was more than 100 µM each time.
Consider `CC(=N)NCCS(=O)(=O)C[C@@H](N)C(=O)O`, for which the results for the Ratio in assay [1] and in assay [4] were more than 125 and 78, respectively. For the same compound, the IC50 in assay [2] was 8 µM; against Nitric oxide synthase 1 [3], 630 µM; against Nitric oxide synthase 3 [5], more than 1000 µM.
